Active and inactive are the calls of the source. No cut-off for these calls is given here.

Experiment [1] concerns the target T1, Protein cereblon/Histone-lysine N-methyltransferase EZH2 (Homo sapiens) (UniProt Q15910+Q96SW2). Kind of experiment: PROTAC activity at CRBN E3 ligase/EZH2 in PRC2 complex in human WSUDLCL2 cells assessed as downregulation of EZH2 expression at 1 uM pretreated with lenalidomide for 4 hrs followed by compound addition and measured after 48 hrs by Western blot analysis. The experiment is classed as cell-based. An outline of the steps: (§1)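 WSU-DLCL-2 cells pretreated 4 h with the named inhibitor, then compound added and incubated a further 48 h. EZH2, SUZ12, EED and RbAp48 measured by western blot (nitrocellulose transfer, skim-milk block, primary antibody overnight at 4 °C, chemiluminescent detection).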
For orientation: A western blot detects proteins with antibodies after separation by electrophoresis.

Experiment [2] concerns WSUDLCL2. Nature of the experiment: Effect on Histone H3 methylation in human WSUDLCL2 cells assessed as reduction in H3K4me3 levels at upto 10 uM incubated for 48 hrs by Western blot analysis. The experiment is classed as functional, cell-based. To be noted: dose microM <=10, time 48.0 hrs. In short, it runs like this:
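Lysates run on SDS-PAGE and transferred to nitrocellulose. Membranes blocked with 5% skim milk for 2 h, primary antibody applied overnight at 4 °C, then secondary antibody and chemiluminescent detection of histone H3 methylation marks.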

Experiment [3] addresses T1, Protein cereblon/Histone-lysine N-methyltransferase EZH2 (Homo sapiens). Nature of the experiment: PROTAC activity at CRBN E3 ligase/EZH2 in PRC2 complex in human WSUDLCL2 cells assessed as induction of SUZ12 degradation at 1 uM measured up to 2 hrs by Western blot analysis. In kind it is cell-based. To be noted: time hrs <=2.
In experiment [4] the test system is WSUDLCL2. Kind of experiment: Antiproliferative activity against human WSUDLCL2 cells harboring EZH2-Y641F mutant assessed as inhibition of cell growth at 10 uM incubated for 9 days by optical microscopic analysis. In kind it is functional, cell-based. The conditions noted are these: time 9.0 day. An outline of the steps: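 WSU-DLCL-2 cells seeded at 5 × 10³ per well, incubated 24 h, then exposed to 10 μM compound for 9 days with medium refreshed. Cells photographed and counted on days 1, 3, 5, 7 and 9. Mean SD of three independent experiments, t-test versus DMSO.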

The target of experiment [5] is T1, Protein cereblon/Histone-lysine N-methyltransferase EZH2 (Homo sapiens). Nature of the experiment: PROTAC activity at CRBN E3 ligase/EZH2 in PRC2 complex in human WSUDLCL2 cells assessed as downregulation of SUZ12 expression at 1 uM pretreated with EED226 for 4 hrs followed by compound addition and measured after 48 hrs by Western blot analysis. In kind it is cell-based. In short, it runs like this: as §1

Experiment [6] has the same target. Kind of experiment: PROTAC activity at CRBN E3 ligase/EZH2 in PRC2 complex in human WSUDLCL2 cells assessed as induction of RbAp48 degradation by measuring reduction in RbAp48 protein level at 1 uM measured after 48 to 72 hrs by Western blot analysis. The experiment is classed as cell-based. To be noted: time 48-72 hrs.
Experiment [7] relates to NCI-H1299. Nature of the experiment: Downregulation of CEP76 mRNA expression in human NCI-H1299 cells at 10 uM incubated for 48 hrs by qRT-PCR analysis. The experiment is classed as functional, cell-based. In short, it runs like this: (§2)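 Cells treated 48 h. Total RNA extracted with Trizol, reverse-transcribed, and SYBR RT-qPCR run: 95 °C 30 s, then 40 cycles of 95 °C 6 s and 60 °C 20 s. mRNA normalized to the DMSO-treated group. Mean SD of three independent experiments, t-test versus DMSO.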

In experiment [8] the target is T1, Protein cereblon/Histone-lysine N-methyltransferase EZH2 (Homo sapiens). Nature of the experiment: PROTAC activity at CRBN E3 ligase/EZH2 in PRC2 complex in human LNCaP cells assessed as induction of EED degradation by measuring reduction in EED protein level at 1 uM incubated for 48 hrs by Western blot analysis. The experiment is classed as cell-based. In short, it runs like this: (§3)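 Cancer cell lines exposed to 1 μM compound for 48 h. Lysates immunoblotted (SDS-PAGE, nitrocellulose, 5% milk block, primary antibody overnight at 4 °C) for EZH2, SUZ12, EED, RbAp48 and H3K27me3. Bands quantified by densitometry and normalized to GAPDH.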

In experiment [9] the test system is A549. Nature of the experiment: Downregulation of […] mRNA expression in human A549 cells at 10 uM incubated for 48 hrs by qRT-PCR analysis. In kind it is functional, cell-based. An outline of the steps: as §2
For experiment [10], the target named is T1, Protein cereblon/Histone-lysine N-methyltransferase EZH2 (Homo sapiens). Kind of experiment: PROTAC activity at CRBN E3 ligase/EZH2 in PRC2 complex in human WSUDLCL2 cells assessed as downregulation of EED expression at 1 uM pretreated with EPZ6438 for 4 hrs followed by compound addition and measured after 48 hrs by Western blot analysis. In kind it is cell-based. In short, it runs like this: as §1

Experiment [11] relates to NCI-H1299. Nature of the experiment: Downregulation of […] mRNA expression in human NCI-H1299 cells at 10 uM incubated for 48 hrs by qRT-PCR analysis. The experiment is classed as functional, cell-based. In short, it runs like this:
as §2

For experiment [12], the target named is Polycomb protein EED (Homo sapiens) (UniProt O75530). Nature of the experiment: Binding affinity to EED in human WSUDLCL2 cells assessed as thermal stability by measuring shift in temperature at 60 uM pretreated with proteasome inhibitor MG132 for 1 hr followed by compound addition incubated for 2 hrs by cellular thermal shift based Western blot analysis. In kind it is cell-based. An outline of the steps:
(§4)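 Cellular thermal shift: cells suspended at 1.5 × 10⁶/mL and pretreated with MG-132 (5 μM, 1 h), then given 60 μM compound for 2 h with a DMSO control. Cells were lysed in RIPA with cocktail for 1 h. Supernatant aliquots were heated 6 min at 45, 48, 51, 54, 57 and 60 °C and centrifuged 15 min. Soluble protein was immunoblotted; bands quantified by densitometry; three independent experiments.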

Experiment [13] concerns the target T1, Protein cereblon/Histone-lysine N-methyltransferase EZH2 (Homo sapiens). Kind of experiment: PROTAC activity at CRBN E3 ligase/EZH2 in PRC2 complex in human WSUDLCL2 cells assessed as effect on SUZ12 mRNA expression at 1 uM incubated for 48 hrs by RT-qPCR analysis. In kind it is cell-based. An outline of the steps:
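WSU-DLCL-2 cells treated 48 h with 1 μM compound. Total RNA extracted with Trizol and reverse-transcribed. SYBR qPCR run as 95 °C 30 s, then 40 cycles of 95 °C 6 s and 60 °C 20 s. PRC2 subunit mRNA normalized to the DMSO-treated group; mean SD, t-test.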
In general terms: In qPCR the cycle at which signal appears reflects the starting amount.

In experiment [14] the target is Histone-binding protein RBBP4 (Homo sapiens) (UniProt Q09028). Kind of experiment: Binding affinity to RbAp48 in human WSUDLCL2 cells assessed as thermal stability by measuring shift in temperature at 60 uM pretreated with proteasome inhibitor MG132 for 1 hr followed by compound addition incubated for 2 hrs by cellular thermal shift based Western blot analysis. The experiment is classed as cell-based. An outline of the steps: as §4
Histone-binding protein RBBP4 (Homo sapiens), sequence (Q09028 whole entry): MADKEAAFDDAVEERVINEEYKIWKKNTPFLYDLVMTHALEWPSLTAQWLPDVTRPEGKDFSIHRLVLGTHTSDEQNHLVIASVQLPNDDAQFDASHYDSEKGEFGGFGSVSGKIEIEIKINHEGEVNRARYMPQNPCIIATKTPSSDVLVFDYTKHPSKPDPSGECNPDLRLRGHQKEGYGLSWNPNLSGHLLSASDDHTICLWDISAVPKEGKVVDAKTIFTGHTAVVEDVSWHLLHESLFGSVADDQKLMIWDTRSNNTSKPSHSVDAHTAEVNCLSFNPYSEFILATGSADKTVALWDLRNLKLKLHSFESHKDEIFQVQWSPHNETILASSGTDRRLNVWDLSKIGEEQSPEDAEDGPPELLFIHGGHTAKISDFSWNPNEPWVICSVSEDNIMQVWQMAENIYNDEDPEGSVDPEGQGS

Experiment [15] deals with T1, Protein cereblon/Histone-lysine N-methyltransferase EZH2 (Homo sapiens). Kind of experiment: PROTAC activity at CRBN E3 ligase/EZH2 in PRC2 complex in human A2780 cells assessed as induction of EZH2 degradation by measuring reduction in EZH2 protein level at 1 uM incubated for 48 hrs by Western blot analysis. In kind it is cell-based. An outline of the steps: as §3

Experiment [16] deals with Pfeiffer. Nature of the experiment: Upregulation of TXINP mRNA expression in human Pfeiffer cells at 1 uM incubated for 48 hrs by qRT-PCR analysis. The experiment is classed as functional, cell-based. An outline of the steps:
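WSU-DLCL-2 or Pfeiffer cells treated 48 h. Trizol RNA extraction, reverse transcription, SYBR qPCR (95 °C 30 s; 40 cycles of 95 °C 6 s, 60 °C 20 s). mRNA normalized to DMSO-treated cells; mean ± SD of three independent experiments, t-test.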

In experiment [17] the target is T1, Protein cereblon/Histone-lysine N-methyltransferase EZH2 (Homo sapiens). Kind of experiment: PROTAC activity at CRBN E3 ligase/EZH2 in PRC2 complex in human WSUDLCL2 cells assessed as downregulation of EZH2 expression at 1 uM pretreated with GSK126 for 4 hrs followed by compound addition and measured after 48 hrs by Western blot analysis. The experiment is classed as cell-based. In short, it runs like this:
as §1

T1 sequence (Q15910 whole entry, looked up): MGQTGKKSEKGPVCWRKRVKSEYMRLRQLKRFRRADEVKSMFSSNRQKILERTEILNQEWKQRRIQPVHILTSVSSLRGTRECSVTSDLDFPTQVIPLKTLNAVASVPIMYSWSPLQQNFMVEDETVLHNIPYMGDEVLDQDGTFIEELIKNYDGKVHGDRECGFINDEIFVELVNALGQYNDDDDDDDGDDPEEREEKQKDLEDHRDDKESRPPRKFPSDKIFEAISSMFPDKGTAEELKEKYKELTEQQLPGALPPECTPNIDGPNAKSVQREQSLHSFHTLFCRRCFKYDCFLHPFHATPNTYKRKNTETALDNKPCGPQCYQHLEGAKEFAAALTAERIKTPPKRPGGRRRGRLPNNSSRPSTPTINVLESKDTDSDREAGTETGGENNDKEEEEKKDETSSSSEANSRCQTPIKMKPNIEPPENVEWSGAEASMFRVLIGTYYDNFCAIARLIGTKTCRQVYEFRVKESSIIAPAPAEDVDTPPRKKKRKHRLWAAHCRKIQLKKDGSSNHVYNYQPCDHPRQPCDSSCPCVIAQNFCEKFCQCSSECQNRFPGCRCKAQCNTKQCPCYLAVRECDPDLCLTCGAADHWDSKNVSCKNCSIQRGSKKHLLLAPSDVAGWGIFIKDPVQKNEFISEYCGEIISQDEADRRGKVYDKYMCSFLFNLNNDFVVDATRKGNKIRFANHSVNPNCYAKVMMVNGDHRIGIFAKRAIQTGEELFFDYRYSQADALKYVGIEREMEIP
T1 sequence (Q96SW2 whole entry, looked up): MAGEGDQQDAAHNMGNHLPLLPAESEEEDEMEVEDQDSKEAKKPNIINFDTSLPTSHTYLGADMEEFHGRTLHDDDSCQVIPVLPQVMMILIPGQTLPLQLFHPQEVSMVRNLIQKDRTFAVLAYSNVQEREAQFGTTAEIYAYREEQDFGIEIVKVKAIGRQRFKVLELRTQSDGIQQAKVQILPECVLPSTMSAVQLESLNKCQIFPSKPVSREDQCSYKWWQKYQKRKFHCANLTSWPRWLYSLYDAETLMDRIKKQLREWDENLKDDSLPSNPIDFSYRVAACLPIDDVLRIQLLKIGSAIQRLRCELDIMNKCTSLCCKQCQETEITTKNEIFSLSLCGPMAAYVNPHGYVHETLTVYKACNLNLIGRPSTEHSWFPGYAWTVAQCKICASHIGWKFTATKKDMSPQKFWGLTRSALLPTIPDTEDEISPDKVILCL
Polycomb protein EED (Homo sapiens), sequence (O75530 2-441 limits assumed): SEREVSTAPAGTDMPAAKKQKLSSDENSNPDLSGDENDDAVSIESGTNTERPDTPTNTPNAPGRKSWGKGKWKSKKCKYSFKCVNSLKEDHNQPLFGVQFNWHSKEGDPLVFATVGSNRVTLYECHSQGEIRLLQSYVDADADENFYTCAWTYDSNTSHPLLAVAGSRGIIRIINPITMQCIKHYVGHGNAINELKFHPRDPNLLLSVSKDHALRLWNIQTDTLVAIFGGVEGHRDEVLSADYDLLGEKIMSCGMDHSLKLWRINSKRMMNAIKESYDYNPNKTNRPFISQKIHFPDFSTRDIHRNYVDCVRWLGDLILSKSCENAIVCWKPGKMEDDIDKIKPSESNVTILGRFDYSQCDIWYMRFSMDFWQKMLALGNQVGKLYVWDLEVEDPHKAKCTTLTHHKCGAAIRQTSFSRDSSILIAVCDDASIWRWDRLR

For the molecule `CCN(c1cc(-c2ccc(CN3CCN(CCCCCCCOc4cccc5c4C(=O)N(C4CCC(=O)NC4=O)C5=O)CC3)cc2)cc(C(=O)NCc2c(C)cc(C)[nH]c2=O)c1C)C1CCOCC1` (configuration not stated), the result in [1], in experiment [2], in experiment [3], in experiment [10], in experiment [12] and in experiment [13] was inactive. The result in experiment [14], in experiment [16] and in experiment [17] was inactive. The result in experiment [4], in experiment [5], in experiment [6], in experiment [7], in experiment [8] and in [9] was Active. In addition, the outcome in experiment [11] and in [15] was Active.

(Values after ChEMBL document CHEMBL5038571, “Design and Synthesis of EZH2-Based PROTACs to Degrade the PRC2 Complex for Targeting the Noncatalytic Activity of EZH2” (J Med Chem, 2021).)
